Assay results taken from ChEMBL document CHEMBL1126018, “Syntheses and 5-HT2 antagonist activity of bicyclic 1,2,4-triazol-3(2H)-one and 1,3,5-triazine-2,4(3H)-dione derivatives” (J Med Chem, 1992).

Assays:
[1] = biological target: Serotonin 2 (5-HT2) receptor (Rattus norvegicus, UniProt P30994+P08909+P14842); test: In vitro antagonistic activity tested against the contraction induced by 5-HT through 5-hydroxytryptamine 2 receptor in rat thoracic aortic strips; assay type: functional
[2] = biological target: T1, Adrenergic receptor alpha-1 (Rattus norvegicus, UniProt P15823+P23944+P43140); test: In vitro antagonistic activity tested against the contraction induced by phenylephrine through Alpha-1 adrenergic receptor in rat thoracic aortic strips; assay type: functional
T1 sequence (P15823 whole entry): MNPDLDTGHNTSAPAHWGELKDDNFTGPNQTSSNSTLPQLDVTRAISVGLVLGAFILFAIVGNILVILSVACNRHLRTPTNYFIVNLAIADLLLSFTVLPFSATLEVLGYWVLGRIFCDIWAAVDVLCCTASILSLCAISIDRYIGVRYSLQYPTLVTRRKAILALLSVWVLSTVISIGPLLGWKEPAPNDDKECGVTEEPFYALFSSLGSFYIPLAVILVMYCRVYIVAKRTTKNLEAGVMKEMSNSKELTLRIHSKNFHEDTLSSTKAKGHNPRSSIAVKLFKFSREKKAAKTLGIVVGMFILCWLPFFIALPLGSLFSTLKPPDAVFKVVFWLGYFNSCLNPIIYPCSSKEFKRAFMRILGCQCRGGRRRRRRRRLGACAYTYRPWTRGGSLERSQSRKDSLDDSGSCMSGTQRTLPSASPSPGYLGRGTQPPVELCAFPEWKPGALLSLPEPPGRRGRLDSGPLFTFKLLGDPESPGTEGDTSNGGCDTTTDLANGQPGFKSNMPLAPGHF
T1 sequence (P23944 whole entry): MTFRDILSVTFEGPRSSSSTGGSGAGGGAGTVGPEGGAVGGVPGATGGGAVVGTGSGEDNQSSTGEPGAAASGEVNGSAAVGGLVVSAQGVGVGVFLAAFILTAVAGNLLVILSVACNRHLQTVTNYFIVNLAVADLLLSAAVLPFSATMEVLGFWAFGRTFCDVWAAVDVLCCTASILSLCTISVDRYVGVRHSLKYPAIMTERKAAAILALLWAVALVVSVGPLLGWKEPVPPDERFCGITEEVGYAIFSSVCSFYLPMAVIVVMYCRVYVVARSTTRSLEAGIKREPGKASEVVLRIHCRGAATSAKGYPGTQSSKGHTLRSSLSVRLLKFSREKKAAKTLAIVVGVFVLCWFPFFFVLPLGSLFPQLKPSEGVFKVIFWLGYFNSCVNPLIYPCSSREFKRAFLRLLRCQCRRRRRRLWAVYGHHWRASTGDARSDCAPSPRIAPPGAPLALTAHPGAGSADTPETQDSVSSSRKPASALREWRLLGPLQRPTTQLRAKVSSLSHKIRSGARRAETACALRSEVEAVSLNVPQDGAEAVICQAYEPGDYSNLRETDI
T1 sequence (P43140 whole entry): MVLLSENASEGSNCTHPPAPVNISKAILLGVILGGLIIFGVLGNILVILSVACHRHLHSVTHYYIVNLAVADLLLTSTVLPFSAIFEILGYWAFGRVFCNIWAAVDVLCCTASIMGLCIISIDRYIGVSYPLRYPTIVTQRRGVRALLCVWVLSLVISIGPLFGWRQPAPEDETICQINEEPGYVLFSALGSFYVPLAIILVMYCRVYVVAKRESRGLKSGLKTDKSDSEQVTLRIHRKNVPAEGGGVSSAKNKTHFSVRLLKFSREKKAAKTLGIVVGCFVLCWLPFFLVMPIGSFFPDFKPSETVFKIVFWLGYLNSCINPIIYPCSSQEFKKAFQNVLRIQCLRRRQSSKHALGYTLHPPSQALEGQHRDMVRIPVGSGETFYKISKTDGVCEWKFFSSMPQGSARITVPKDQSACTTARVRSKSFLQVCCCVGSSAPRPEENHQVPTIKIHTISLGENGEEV
Summary of the method: (§1)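 Rat thoracic aortic strips, isometric tension; equilibrated 120 min, primed with 60 mM KCl. Cumulative phenylephrine (0.01-10 μM) curve, wash, 1 h later second cumulative curve with test drug present. pA2 from the concentration-response curves where blockade is competitive (otherwise noncompetitive); single determination.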

[3] = biological target: T2, Adrenergic receptor alpha-1 (Rattus norvegicus) (UniProt P15823+P23944+P43140); test: In vivo inhibitory activity in rats against elevation of blood pressure caused by phenylephrine (30 ug/kg, iv) through Alpha-1 adrenergic receptor, after 1 hr oral administration at dose of 10 mg/kg; assay type: functional, organism-based; set-up: dose 10 mg/kg
Summary of the method: (§2)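 Male SD rats under urethane (1 g/kg ip) and alpha-chloralose (80 mg/kg ip). Blood pressure recorded via carotid catheter and transducer, iv dosing via venous catheter. After oral drug or vehicle, phenylephrine 30 μg/kg iv. The pressor rise was expressed as % inhibition, mean ± SEM.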

[4] = biological target: Serotonin 2 (5-HT2) receptor (Rattus norvegicus) (UniProt P30994+P08909+P14842); test: In vivo inhibitory activity of 10 mg/kg compound in rats against elevation of BP caused by 5-HT (300 ug/kg, iv) through 5-hydroxytryptamine 2 receptor 1 hr after oral administration; assay type: functional, organism-based; set-up: dose 10 mg/kg
Serotonin 2 (5-HT2) receptor (Rattus norvegicus), sequence (P08909 whole entry, looked up): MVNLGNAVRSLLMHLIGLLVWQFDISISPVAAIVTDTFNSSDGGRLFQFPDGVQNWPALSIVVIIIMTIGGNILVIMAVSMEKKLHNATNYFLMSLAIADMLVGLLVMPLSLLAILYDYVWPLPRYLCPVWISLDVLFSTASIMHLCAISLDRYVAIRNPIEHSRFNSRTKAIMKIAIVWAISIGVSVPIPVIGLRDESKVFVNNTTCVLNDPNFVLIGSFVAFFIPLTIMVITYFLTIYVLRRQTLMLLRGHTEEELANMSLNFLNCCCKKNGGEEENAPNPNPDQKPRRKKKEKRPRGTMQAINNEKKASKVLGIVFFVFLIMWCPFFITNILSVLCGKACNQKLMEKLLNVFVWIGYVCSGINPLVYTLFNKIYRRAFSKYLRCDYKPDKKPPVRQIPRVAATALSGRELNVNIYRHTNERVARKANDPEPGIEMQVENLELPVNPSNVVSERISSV
Serotonin 2 (5-HT2) receptor (Rattus norvegicus), sequence (P14842 whole entry, looked up): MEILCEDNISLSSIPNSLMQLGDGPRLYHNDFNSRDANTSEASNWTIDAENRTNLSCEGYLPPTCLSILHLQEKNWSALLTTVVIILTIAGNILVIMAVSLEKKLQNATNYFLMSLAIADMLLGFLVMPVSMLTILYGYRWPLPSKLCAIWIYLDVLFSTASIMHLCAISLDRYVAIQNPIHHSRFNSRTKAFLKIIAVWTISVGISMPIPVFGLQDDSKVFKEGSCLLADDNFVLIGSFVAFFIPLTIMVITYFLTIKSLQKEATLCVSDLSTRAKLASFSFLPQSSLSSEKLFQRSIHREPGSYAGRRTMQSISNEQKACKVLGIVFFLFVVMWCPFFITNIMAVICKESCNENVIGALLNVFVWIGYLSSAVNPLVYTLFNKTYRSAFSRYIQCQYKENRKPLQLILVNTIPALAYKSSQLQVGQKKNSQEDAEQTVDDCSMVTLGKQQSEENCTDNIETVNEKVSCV
Serotonin 2 (5-HT2) receptor (Rattus norvegicus), sequence (P30994 whole entry, looked up): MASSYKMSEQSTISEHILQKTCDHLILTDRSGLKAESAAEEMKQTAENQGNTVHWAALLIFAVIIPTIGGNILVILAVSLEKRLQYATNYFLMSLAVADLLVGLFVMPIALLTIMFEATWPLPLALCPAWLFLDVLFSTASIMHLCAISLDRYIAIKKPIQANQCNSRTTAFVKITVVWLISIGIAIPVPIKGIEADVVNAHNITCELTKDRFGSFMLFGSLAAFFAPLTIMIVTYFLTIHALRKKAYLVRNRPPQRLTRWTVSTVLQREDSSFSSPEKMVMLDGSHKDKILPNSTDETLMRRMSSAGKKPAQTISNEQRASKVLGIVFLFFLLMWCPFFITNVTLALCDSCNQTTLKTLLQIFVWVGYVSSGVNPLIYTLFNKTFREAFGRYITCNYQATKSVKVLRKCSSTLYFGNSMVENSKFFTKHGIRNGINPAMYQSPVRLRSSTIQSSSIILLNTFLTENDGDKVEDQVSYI
Summary of the method: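 Male SD rats anesthetized with urethane (1 g/kg ip) plus alpha-chloralose (80 mg/kg ip). Carotid arterial catheter to a pressure transducer, venous catheter for injection. After oral drug or vehicle, 5-HT 300 μg/kg iv. The pressor phase following the brief hypotensive phase was measured and expressed as % inhibition, mean ± SEM.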

[5] = biological target: T1, Adrenergic receptor alpha-1; test: In vitro antagonistic activity against the contraction induced by phenylephrine through alpha-1 receptor in rat thoracic aortic strips; assay type: functional; summary of the method: as §1
[6] = biological target: T2, Adrenergic receptor alpha-1 (Rattus norvegicus); test: In vivo inhibitory activity in rats against elevation of blood pressure caused by phenylephrine (30 ug/kg, iv) through alpha-1 receptor after 1 hr of oral administration at the dose of 10 mg/kg; assay type: functional, organism-based; set-up: dose 10 mg/kg; summary of the method: as §2

SMILES	pA2 [1]	pA2 [2]	inhibition [4] [%]	pA2 [5]	inhibition [3] [%]	inhibition [6] [%]
O=C(c1ccc(F)cc1)C1CCN(CCCn2c(=O)nc3n(c2=O)CCCC3)CC1	6.5	7.3	78	–	53	–
O=C(c1ccc(F)cc1)C1(O)CCN(CCn2c(=O)nc3n(c2=O)CCCC3)CC1	6.7	7.2	83	–	20	–
O=C(c1ccc(F)cc1)C1CCN(CCn2nc3n(c2=O)CCCC3)CC1	7.4	< 6	91	–	32	–
O=c1n(CCN2CCC(=C(c3ccc(F)cc3)c3ccc(F)cc3)CC2)nc2n1CCCCC2	8.5	–	90	7	–	3
O=C(c1ccc(F)cc1)C1(O)CCN(CCCn2nc3n(c2=O)CCCCC3)CC1	7.3	7.6	72	–	–	–
O=C(c1ccc(F)cc1)C1CCN(CCn2nc3n(c2=O)CCCC3)CC1c1ccc(F)cc1 (stereo unspecified)	6.8	6.8	90	–	15	–
O=C(c1ccc(F)cc1)C1(c2ccc(F)cc2)CCN(CCn2nc3n(c2=O)CCCC3)CC1	6	< 6	11	–	6	–
O=c1nc2sccn2c(=O)n1CCN1CCC(=C(c2ccc(F)cc2)c2ccc(F)cc2)CC1	7.1	< 6	93	–	20	–
O=c1n(CCN2CCC(=C(c3ccc(F)cc3)c3ccc(F)cc3)CC2)nc2n1CCCO2	–	7.8	89	–	16	–
O=C(c1ccc(F)cc1)C1CCN(CCn2c(=O)nc3n(c2=O)CCCCC3)CC1	7.8	6.9	78	–	15	–
O=C(c1ccc(F)cc1)C1CCN(CCn2nc3n(c2=O)CCC3)CC1	6.8	6.4	65	–	36	–

More lines, main results first:

pA2 [1]	pA2 [2]	inhibition [4] [%]	pA2 [5]	SMILES	inhibition [3] [%]	inhibition [6] [%]
7.7	7.8	–	–	O=C(c1ccc(F)cc1)C1CCN(CCCn2nc3n(c2=O)CCCC3)CC1	–	–
6.8	7	85	–	O=C(c1ccc(F)cc1)C1(O)CCN(CCn2nc3n(c2=O)CCCC3)CC1	15	–
7	< 6	42	–	O=c1n(CCN2CCC(=C(c3ccccc3)c3ccccc3)CC2)nc2n1CCCCC2	3	–
8.3	–	93	6.8	O=c1nc2n(c(=O)n1CCN1CCC(=C(c3ccc(F)cc3)c3ccc(F)cc3)CC1)CCCC2	–	12
8.1	7.5	–	–	O=C(c1ccc(F)cc1)C1CCN(CCn2c(=O)nc3ccccn3c2=O)CC1	–	–
7.2	6.6	60	–	O=c1n(CCN2CCC(=C(c3ccc(F)cc3)c3ccc(F)cc3)CC2)nc2n1CCOC2	10	–
7.3	7.1	67	–	O=C(c1ccc(F)cc1)C1CCN(CCn2c(=O)nc3n(c2=O)CCC3)CC1	23	–
7.4	6.3	62	–	O=C(c1ccc(F)cc1)C1CCN(CCn2nc3n(c2=O)CCOC3)CC1	36	–
6.7	6.3	32	–	N#CC(=C1CCN(CCn2nc3n(c2=O)CCCC3)CC1)c1ccc(F)cc1	2	–
8.3	–	83	6.8	O=c1nc2n(c(=O)n1CCN1CCC(=C(c3ccc(F)cc3)c3ccc(F)cc3)CC1)CCC2	8	–
7.3	6.4	84	–	O=c1n(CCN2CCC(=C(c3ccccc3)c3ccc(F)cc3)CC2)nc2n1CCCCC2	7	–
7.8	7.5	67	–	O=c1n(CCN2CCC(=C(c3ccc(F)cc3)c3ccc(F)cc3)CC2)nc2n1CCSC2	4	–
